From the RNAGym collection of RNA variant scans (doi:10.1002/anie.201605470)

B1: Osa-1-4 twister ribozyme (parent)
chain: CCGCCUAACACUGCCAAUGCCGGUCCCAAGCCCGGAUAAAAGUGGAGGGGGCGG

Variants of: B1
Assay: self-cleavage, relative activity (ratio to wild type); higher = more cleavage; co-transcriptional
Procedure, shortened: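 A DNA template encoding a 54-nucleotide twister ribozyme from Oryza sativa was made so that each of the 48 positions downstream of the cleavage site carried 97 % wild-type base and 1 % of each other base. Transcription in vitro ran for 2 h at 37 °C, during which the ribozyme could cleave itself. Reverse transcription used a template-switching oligonucleotide, and the products were PCR-amplified and deep-sequenced. Each read was scored as cleaved or uncleaved by whether upstream sequence was present, and relative activity is the fraction cleaved normalised to wild type.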

Variant	self-cleavage
C15G G22C	0.06
C15G G22U	0.09
C15G G23A	0.14
C15G G23C	0.07
C15G G23U	0.04
C15G G30A	0.03
C15G G30C	0.03
C15G G30U	0.06
C15G G34A	0.27
C15G G34C	0.18
C15G G34U	0.13
C15G G35A	0.38
C15G G35C	0.14
C15G G35U	0.3
C15G G42A	0.12
C15G G42C	0.08
C15G G42U	0.05
C15G G44A	0.12
C15G G44C	0.19
C15G G44U	0.17
C15G G45A	0.07
C15G G45C	0.04
C15G G45U	0.04
C15G G47A	0.08

Variant	self-cleavage
C15G G47C	0.06
C15G G47U	0.09
C15G G48A	0.05
C15G G48C	0.05
C15G G48U	0.04
C15G G49A	0.07
C15G G49C	0.05
C15G G49U	0.06
C15G G50A	0.3
C15G G50C	0.14
C15G G50U	0.26
C15G G51A	0.13
C15G G51C	0.07
C15G G51U	0.08
C15G G53A	0.13
C15G G53C	0.05
C15G G53U	0.13
C15G G54A	0.19
C15G G54C	0.16
C15G G54U	0.35
C15G U12A	0.13
C15G U12C	0.1
C15G U12G	0.15
C15G U18A	0.48

Variant	self-cleavage
C15G U18C	0.54
C15G U18G	0.37
C15G U24A	0.07
C15G U24C	0.09
C15G U24G	0.02
C15G U37A	0.45
C15G U37C	0.47
C15G U37G	0.72
C15G U43A	0.17
C15G U43C	0.11
C15G U43G	0.1
C15U	0.53
C15U C9A	0.05
C15U C9G	0.14
C15U C9U	0.07
C15U C20A	0.45
C15U C20G	0.05
C15U C20U	0.54
C15U C21A	0.09
C15U C21G	0.04
C15U C21U	0.46
C15U C25A	0.03
C15U C25G	0.04
C15U C25U	0.08

Variant	self-cleavage
C15U C26A	0.01
C15U C26G	0.06
C15U C26U	0.08
C15U C27A	0.07
C15U C27G	0.06
C15U C27U	0.08
C15U C31A	0.03
C15U C31G	0.06
C15U C31U	0.06
C15U C32A	0.03
C15U C32G	0.08
C15U C32U	0.06
C15U C33A	0.05
C15U C33G	0.03
C15U C33U	0.06
C15U C52A	0.26
C15U C52G	0.41
C15U C52U	0.48
C15U G13A	0.05
C15U G13C	0.02
C15U G13U	0.02
C15U G19A	1.03
C15U G19C	0.12
C15U G19U	0.46

Variant	self-cleavage
C15U G22A	0.17
C15U G22C	0.03
C15U G22U	0.11
C15U G23A	0.06
C15U G23C	0.03
C15U G23U	0.03
C15U G30A	0.02
C15U G30C	0.02
C15U G30U	0.03
C15U G34A	0.21
C15U G34C	0.09
C15U G34U	0.15
C15U G35A	0.59
C15U G35C	0.07
C15U G35U	0.35
C15U G42A	0.12
C15U G42C	0.06
C15U G42U	0.06
C15U G44A	0.08
C15U G44C	0.23
C15U G44U	0.16
C15U G45A	0.04
C15U G45C	0.04
C15U G45U	0.03

Variant	self-cleavage
C15U G47A	0.06
C15U G47C	0.05
C15U G47U	0.05
C15U G48A	0.05
C15U G48C	0.05
C15U G48U	0.03
C15U G49A	0.05
C15U G49C	0.04
C15U G49U	0.04
C15U G50A	0.47
C15U G50C	0.23
C15U G50U	0.43
C15U G51A	0.15
C15U G51C	0.04
C15U G51U	0.07
C15U G53A	0.12
C15U G53C	0.05
C15U G53U	0.1
C15U G54A	0.16
C15U G54C	0.14
C15U G54U	0.43
C15U U12A	0.11
C15U U12C	0.06
C15U U12G	0.1

Variant	self-cleavage
C15U U18A	0.51
C15U U18C	0.52
C15U U18G	0.39
C15U U24A	0.04
C15U U24C	0.04
C15U U24G	0.03
C15U U37A	0.62
C15U U37C	0.36
C15U U37G	0.76
C15U U43A	0.16
C15U U43C	0.09
C15U U43G	0.12
A16C	0.97
A16C A7C	0.07
A16C A7G	0.17
A16C A7U	0.15
A16C A8C	0.13
A16C A8G	0.36
A16C A8U	0.19
A16C A17C	0.87
A16C A17G	0.9
A16C A17U	0.98
A16C A28C	0.83
A16C A28G	0.16

Variant	self-cleavage
A16C A28U	0.76
A16C A29C	0.05
A16C A29G	0.11
A16C A29U	0.07
A16C A36C	0.33
A16C A36G	1.01
A16C A36U	0.99
A16C A38C	1.01
A16C A38G	0.96
A16C A38U	1.01
A16C A39C	0.89
A16C A39G	0.95
A16C A39U	0.95
A16C A40C	0.07
A16C A40G	0.54
A16C A40U	0.52
A16C A41C	0.74
A16C A41G	0.63
A16C A41U	0.97
A16C A46C	0.06
A16C A46G	0.06
A16C A46U	0.07
A16C C9A	0.5
A16C C9G	0.51

Variant	self-cleavage
A16C C9U	0.77
A16C C11A	0.58
A16C C11G	0.17
A16C C11U	0.86
A16C C14A	0.08
A16C C14G	0.29
A16C C14U	0.27
A16C C15A	0.39
A16C C15G	0.54
A16C C15U	0.62
A16C C20A	0.83
A16C C20G	0.12
A16C C20U	0.93
A16C C21A	0.45
A16C C21G	0.08
A16C C21U	0.93
A16C C25A	0.08
A16C C25G	0.1
A16C C25U	0.72
A16C C26A	0.03
A16C C26G	0.1
A16C C26U	0.76
A16C C27A	0.13
A16C C27G	0.06

Variant	self-cleavage
A16C C27U	0.1
A16C C31A	0.04
A16C C31G	0.1
A16C C31U	0.55
A16C C32A	0.07
A16C C32G	0.12
A16C C32U	0.09
A16C C33A	0.08
A16C C33G	0.06
A16C C33U	0.55
A16C C52A	0.9
A16C C52G	0.96
A16C C52U	0.98
A16C G13A	0.08
A16C G13C	0.04
A16C G13U	0.04
A16C G19A	0.62
A16C G19C	0.13
A16C G19U	0.19
A16C G22A	0.76
A16C G22C	0.07
A16C G22U	0.31
A16C G23A	0.14
A16C G23C	0.04

Variant	self-cleavage
A16C G23U	0.06
A16C G30A	0.04
A16C G30C	0.05
A16C G30U	0.04
A16C G34A	0.44
A16C G34C	0.23
A16C G34U	0.34
A16C G35A	0.61
A16C G35C	0.17
A16C G35U	0.64
A16C G42A	0.6
A16C G42C	0.11
A16C G42U	0.52
A16C G44A	0.95
A16C G44C	0.97
A16C G44U	0.94
A16C G45A	0.17
A16C G45C	0.05
A16C G45U	0.09
A16C G47A	0.14
A16C G47C	0.05
A16C G47U	0.13
A16C G48A	0.06
A16C G48C	0.07

Variant	self-cleavage
A16C G48U	0.06
A16C G49A	0.09
A16C G49C	0.05
A16C G49U	0.08
A16C G50A	0.71
A16C G50C	0.82
A16C G50U	0.97
A16C G51A	0.53
A16C G51C	0.12
A16C G51U	0.35
A16C G53A	0.65
A16C G53C	0.09
A16C G53U	0.25
A16C G54A	0.86
A16C G54C	0.82
A16C G54U	0.88
A16C U12A	0.71
A16C U12C	0.44
A16C U12G	0.09
A16C U18A	0.92
A16C U18C	0.91
A16C U18G	0.85
A16C U24A	0.11
A16C U24C	0.17

Variant	self-cleavage
A16C U24G	0.04
A16C U37A	0.84
A16C U37C	1.02
A16C U37G	0.96
A16C U43A	0.7
A16C U43C	0.33
A16C U43G	0.16
A16G	1.01
A16G A7C	0.08
A16G A7G	0.61
A16G A7U	0.13
A16G A8C	0.09
A16G A8G	0.76
A16G A8U	0.5
A16G A17C	0.91
A16G A17G	0.92
A16G A17U	0.94
A16G A28C	1
A16G A28G	0.6
A16G A28U	0.92
A16G A29C	0.08
A16G A29G	0.39
A16G A29U	0.27
A16G A36C	0.86

Variant	self-cleavage
A16G A36G	1.01
A16G A36U	1.06
A16G A38C	0.98
A16G A38G	0.97
A16G A38U	1.05
A16G A39C	1.01
A16G A39G	0.9
A16G A39U	0.97
A16G A40C	0.11
A16G A40G	0.77
A16G A40U	0.88
A16G A41C	0.99
A16G A41G	0.74
A16G A41U	1.05
A16G A46C	0.15
A16G A46G	0.1
A16G A46U	0.11
A16G C9A	0.59
A16G C9G	0.92
A16G C9U	0.84
A16G C11A	0.85
A16G C11G	0.65
